Test results from article PMC2748801 (Journal of the American Chemical Society, 2009).
Square brackets hold non-standard residues; d marks the D form. Ends that are not written are not given here. Orn = NCCC[C@H](N)C(=O)O; Dab = NCC[C@H](N)C(=O)O; Dap = NC[C@H](N)C(=O)O

Experiments:
[1] = test system: hairpin from IRES domain IV of HCV (IRES); assay type: binding; conditions: for Discrimination ratio against IRES RNA: average Kd against other hairpins (RRE, TAR, 16S A-site)/Kd against IRES; for Kd against IRES hairpin (in words): fluorescence anisotropy, 3i and 3j relative to 3d
[2] = Circular dichroism, α-helical content of peptide alone; assay type: physicochemical; conditions: CD; for helicity (first value): 10 mM H3PO4, 20 °C; for helicity (second value): 50% TFE in 10 mM H3PO4, 20 °C
In short: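 Far-UV CD spectra of each free peptide, with no RNA, at 20 °C under temperature control, in 10 mM H3PO4 and in 50% TFE in the same buffer. Scans ran 190–250 nm with 1 nm bandwidth, 0.5 nm data pitch, 20 nm/min, 16 s response and 0.1 cm path, averaging three accumulations. α-Helical content was calculated from the spectra.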

| Substance | Discrimination ratio against IRES RNA [1] | Kd against IRES hairpin (in words) [1] | helicity (first value) [2] [%] | helicity (second value) [2] [%] |
| --- | --- | --- | --- | --- |
| Ac-LKKLLKLLKKLLKWAG-NH2 [2u] | 14 | subnanomolar | 20 | 52 |
| Ac-LKKLLKLLKKLWKLAG-NH2 [2t] | 5.8 |  | 12 | 58 |
| Ac-LKKLLKLLKKWLKLAG-NH2 [2s] | 5.8 |  | 27 | 60 |
| Ac-LKKLLKLWKKLLKLAG-NH2 [2r] | 0.67 |  | 14 | 59 |
| Ac-LKKLLKWLKKLLKLAG-NH2 [2q] | 15 | subnanomolar | 19 | 71 |
| Ac-LKKLWKLLKKLLKLAG-NH2 [2p] | 3.3 |  | 20 | 56 |
| Ac-LKKWLKLLKKLLKLAG-NH2 [2o] | 5.5 |  | 4.6 | 52 |
| Ac-WKKLLKLLKKLLKLAG-NH2 [2n] | 2.4 | subnanomolar | 48 | 65 |
| LKKLLKLLKKLL[Dab]LAG [2h] | 2.0 |  | 24 | 34 |
| LKKLLKLLKKLL[Dap]LAG [2i] | 12 |  | 39 | 54 |
| LKKLLKLLKKLL[Dap]WAG [3g] | 9.4 |  | 41 | 63 |
| LKKLLKLLKKLL[Orn]LAG [2g] | 3.3 |  | 36 | 53 |
| LKKLLKLL[Dab]KLLKLAG [2e] | 6.5 |  | 43 | 57 |
| LKKLLKLL[Dap]KLLKLAG [2f] | 0.6 |  | 25 | 57 |
| LKKLLKLL[Orn]KLLKLAG [2d] | 9.1 |  | 28 | 57 |
| LKKLLKLL[Orn]KLLKWAG [3f] | 1.0 |  | 36 | 58 |
| LKKLLKLL[Orn]KLL[Dap]LAG [2k] | 25 |  | 48 | 61 |
| LKKLLKLL[Orn]KLL[Dap]WAG [3h] | 1.6 |  | 12 | 56 |
| LKKLLKWLKKLL[Dap]LAG [3c] | 17 |  | 29 | 36 |
| LKKLLKWL[Orn]KLLKLAG [3b] | 4.2 |  | 34 | 52 |
| LKKLLKWL[Orn]KLL[Dap]LAG [3d] | 45 |  | 32 | 38 |
| LKKLL[Dab]LLKKLLKLAG [2b] | 6.3 |  | 23 | 63 |
| LKKLL[Dab]LLKKLLKWAG [3e] | 28 |  | 39 | 45 |
| LKKLL[Dab]LLKKLL[Dap]LAG [2l] | 13 |  | 40 | 50 |
| LKKLL[Dab]LL[Orn]KLLKLAG [2j] | 6.3 |  | 49 | 57 |
| LKKLL[Dab]LL[Orn]KLL[Dap]LAG [2m] | 4.9 |  | 49 | 69 |
| LKKLL[Dab]WLKKLLKLAG [3a] | 10 |  | 29 | 55 |
| LKKLL[Dap]LLKKLLKLAG [2c] | 2.4 |  | 26 | 61 |
| LKKLL[Orn]LLKKLLKLAG [2a] | 2.5 |  | 13 | 82 |
